In ChEMBL document CHEMBL4715736, “Identification of anticancer agents based on the thieno[2,3-b]pyridine and 1H-pyrazole molecular scaffolds” (2016):

The compounds below were run on OVCAR-4 (assay: Growth inhibition of human OVCAR-4 cells assessed as cell growth at 10 uM incubated for 48 hrs by sulforhodamine B assay relative to control). Conditions: read-out: Activity.
Type: functional
Procedure, shortened: (§1)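 Run by the NCI Developmental Therapeutics Program as part of its 60-line human tumour panel. Each compound tested at a single 10 µM dose. Growth expressed as % relative to untreated control cells (100%).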

Row | Structure (SMILES) | growth at 10 µM [%]
1 | CCc1cccc(C)c1NC(=O)c1sc2nc3c(cc2c1N)C(=O)CCC3 | 28

These compounds were tested on SW-620 (assay: Growth inhibition of human SW-620 cells assessed as cell growth at 10 uM incubated for 48 hrs by sulforhodamine B assay relative to control). Conditions: read-out: Activity.
Type: functional
Procedure, shortened: as §1

Row | Structure (SMILES) | growth at 10 µM [%]
2 | CCc1cccc(C)c1NC(=O)c1sc2nc3c(cc2c1N)C(=O)CCC3 | 23

Each compound was assayed on MCF7 (assay: Growth inhibition of human MCF7 cells assessed as cell growth at 10 uM incubated for 48 hrs by sulforhodamine B assay relative to control). Conditions: read-out: Activity.
Type: functional
Procedure, shortened: (§2)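 Submitted to the NCI Developmental Therapeutics Program for the NCI60 human tumour cell line panel. First screen at a single 10 µM concentration. Read-out is growth relative to untreated control cells set at 100%.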

Row | Structure (SMILES) | growth at 10 µM [%]
3 | CCc1cccc(C)c1NC(=O)c1sc2nc3c(cc2c1N)C(=O)CCC3 | 13

The compounds below were run on CAKI-1 (assay: Growth inhibition of human CAKI-1 cells assessed as cell growth at 10 uM incubated for 48 hrs by sulforhodamine B assay relative to control). Conditions: read-out: Activity.
Type: functional
Procedure, shortened: (§3)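 NCI Developmental Therapeutics Program NCI60 panel. Compounds that were active in the 10 µM one-dose screen went on to dose–response testing. Growth at each concentration is expressed relative to untreated control (100%). GI50 (concentration giving 50% of maximal inhibition of proliferation) and TGI (concentration giving total growth inhibition) were derived from the curves.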

Row | Structure (SMILES) | growth at 10 µM [%]
4 | CCc1cccc(C)c1NC(=O)c1sc2nc3c(cc2c1N)C(=O)CCC3 | 38

Each compound was assayed on SNB-19 (assay: Growth inhibition of human SNB-19 cells assessed as cell growth at 10 uM incubated for 48 hrs by sulforhodamine B assay relative to control). Conditions: read-out: Activity.
Type: functional
Procedure, shortened: as §1

Row | Structure (SMILES) | growth at 10 µM [%]
5 | CCc1cccc(C)c1NC(=O)c1sc2nc3c(cc2c1N)C(=O)CCC3 | 42

What follows are compounds tested on SNB-19 (assay: Growth inhibition of human SNB-19 cells assessed as cell growth at 100 uM incubated for 48 hrs by sulforhodamine B assay relative to control). Conditions: read-out: Activity.
Type: functional

Row | Structure (SMILES) | growth at 100 µM [%]
6 | CCc1cccc(C)c1NC(=O)c1sc2nc3c(cc2c1N)C(=O)CCC3 | 34

Each compound was assayed on SF-295 (assay: Growth inhibition of human SF-295 cells assessed as cell growth at 0.01 uM incubated for 48 hrs by sulforhodamine B assay relative to control). Conditions: read-out: Activity.
Type: functional

Row | Structure (SMILES) | growth at 0.01 µM [%]
7 | CCc1cccc(C)c1NC(=O)c1sc2nc3c(cc2c1N)C(=O)CCC3 | 89

These compounds were tested on COLO 205 (assay: Growth inhibition of human COLO 205 cells assessed as cell growth at 10 uM incubated for 48 hrs by sulforhodamine B assay relative to control). Conditions: read-out: Activity.
Type: functional
Procedure, shortened: as §3

Row | Structure (SMILES) | growth at 10 µM [%]
8 | CCc1cccc(C)c1NC(=O)c1sc2nc3c(cc2c1N)C(=O)CCC3 | -58

What follows are compounds tested on 786-0 (assay: Growth inhibition of human 786-0 cells assessed as cell growth at 10 uM incubated for 48 hrs by sulforhodamine B assay relative to control). Conditions: read-out: Activity.
Type: functional
Procedure, shortened: as §3

Row | Structure (SMILES) | growth at 10 µM [%]
9 | CCc1cccc(C)c1NC(=O)c1sc2nc3c(cc2c1N)C(=O)CCC3 | 28

These compounds were tested on RPMI-8226 (assay: Growth inhibition of human RPMI-8226 cells assessed as cell growth at 10 uM incubated for 48 hrs by sulforhodamine B assay relative to control). Conditions: read-out: Activity.
Type: functional
Procedure, shortened: as §1

Row | Structure (SMILES) | growth at 10 µM [%]
10 | CCc1cccc(C)c1NC(=O)c1sc2nc3c(cc2c1N)C(=O)CCC3 | -20

These compounds were tested on KM12 (assay: Growth inhibition of human KM12 cells assessed as cell growth at 1 uM incubated for 48 hrs by sulforhodamine B assay relative to control). Conditions: read-out: Activity.
Type: functional

Row | Structure (SMILES) | growth at 1 µM [%]
11 | CCc1cccc(C)c1NC(=O)c1sc2nc3c(cc2c1N)C(=O)CCC3 | 24

What follows are compounds tested on SR (assay: Growth inhibition of human SR cells assessed as cell growth at 10 uM incubated for 48 hrs by sulforhodamine B assay relative to control). Conditions: read-out: Activity.
Type: functional
Procedure, shortened: as §1

Row | Structure (SMILES) | growth at 10 µM [%]
12 | CCc1cccc(C)c1NC(=O)c1sc2nc3c(cc2c1N)C(=O)CCC3 | 2.24

What follows are compounds tested on LOX IMVI (assay: Growth inhibition of human LOX IMVI cells assessed as cell growth at 10 uM incubated for 48 hrs by sulforhodamine B assay relative to control). Conditions: read-out: Activity.
Type: functional
Procedure, shortened: as §2

Row | Structure (SMILES) | growth at 10 µM [%]
13 | CCc1cccc(C)c1NC(=O)c1sc2nc3c(cc2c1N)C(=O)CCC3 | 36

The compounds below were run on MDA-MB-231 (assay: Growth inhibition of human MDA-MB-231 cells assessed as cell growth at 10 uM incubated for 48 hrs by sulforhodamine B assay relative to control). Conditions: read-out: Activity.
Type: functional
Procedure, shortened: as §2

Row | Structure (SMILES) | growth at 10 µM [%]
14 | CCc1cccc(C)c1NC(=O)c1sc2nc3c(cc2c1N)C(=O)CCC3 | 14

Each compound was assayed on T47D (assay: Growth inhibition of human T47D cells assessed as cell growth at 10 uM incubated for 48 hrs by sulforhodamine B assay relative to control). Conditions: read-out: Activity.
Type: functional
Procedure, shortened: as §1

Row | Structure (SMILES) | growth at 10 µM [%]
15 | CCc1cccc(C)c1NC(=O)c1sc2nc3c(cc2c1N)C(=O)CCC3 | 24.4

What follows are compounds tested on HCC 2998 (assay: Growth inhibition of human HCC 2998 cells assessed as cell growth at 10 uM incubated for 48 hrs by sulforhodamine B assay relative to control). Conditions: read-out: Activity.
Type: functional
Procedure, shortened: as §3

Row | Structure (SMILES) | growth at 10 µM [%]
16 | CCc1cccc(C)c1NC(=O)c1sc2nc3c(cc2c1N)C(=O)CCC3 | 10.2

The compounds below were run on HCT-15 (assay: Growth inhibition of human HCT-15 cells incubated for 48 hrs by sulforhodamine B assay). Conditions: not given.
Type: functional
Procedure, shortened: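 NCI60 panel at the NCI Developmental Therapeutics Program. Only compounds active in the 10 µM screen went to dose-response testing. GI50, the concentration giving 50% of maximal inhibition of proliferation, and TGI, the concentration giving total growth inhibition, were derived from the dose-response curves.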

Row | Structure (SMILES) | GI50 [nM] | LC50 [µM] | TGI [µM]
17 | CCc1cccc(C)c1NC(=O)c1sc2nc3c(cc2c1N)C(=O)CCC3 | 471 | > 100 | > 100

What follows are compounds tested on NCI-H23 (assay: Growth inhibition of human NCI-H23 cells assessed as cell growth at 10 uM incubated for 48 hrs by sulforhodamine B assay relative to control). Conditions: read-out: Activity.
Type: functional
Procedure, shortened: as §2

Row | Structure (SMILES) | growth at 10 µM [%]
18 | CCc1cccc(C)c1NC(=O)c1sc2nc3c(cc2c1N)C(=O)CCC3 | 32

Each compound was assayed on K562 (assay: Growth inhibition of human K562 cells assessed as cell growth at 10 uM incubated for 48 hrs by sulforhodamine B assay relative to control). Conditions: read-out: Activity.
Type: functional
Procedure, shortened: as §2

Row | Structure (SMILES) | growth at 10 µM [%]
19 | CCc1cccc(C)c1NC(=O)c1sc2nc3c(cc2c1N)C(=O)CCC3 | 2

Each compound was assayed on SF-539 (assay: Growth inhibition of human SF-539 cells incubated for 48 hrs by sulforhodamine B assay). Conditions: not given.
Type: functional
Procedure, shortened: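 NCI DTP 60-line human tumour panel. Dose-response curves were run only for ligands active in the initial 10 µM screen. GI50 (concentration giving 50% of maximal inhibition of proliferation) and TGI (concentration giving total growth inhibition) were derived from these curves.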

Row | Structure (SMILES) | GI50 [nM]
20 | CCc1cccc(C)c1NC(=O)c1sc2nc3c(cc2c1N)C(=O)CCC3 | 320

Same assay, conditions: read-out: LC50 (the source's name)

Row | Structure (SMILES) | CC50 [µM]
21 | CCc1cccc(C)c1NC(=O)c1sc2nc3c(cc2c1N)C(=O)CCC3 | > 100

These compounds were tested on MOLT-4 (assay: Growth inhibition of human MOLT-4 cells assessed as cell growth at 0.01 uM incubated for 48 hrs by sulforhodamine B assay relative to control). Conditions: read-out: Activity.
Type: functional

Row | Structure (SMILES) | growth at 0.01 µM [%]
22 | CCc1cccc(C)c1NC(=O)c1sc2nc3c(cc2c1N)C(=O)CCC3 | 98

Each compound was assayed on ACHN (assay: Growth inhibition of human ACHN cells assessed as cell growth at 10 uM incubated for 48 hrs by sulforhodamine B assay relative to control). Conditions: read-out: Activity.
Type: functional
Procedure, shortened: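 NCI Developmental Therapeutics Program NCI60 human tumour cell line panel, one-dose primary screen with every compound at 10 µM. Growth is expressed as % of untreated control cells (100%).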

Row | Structure (SMILES) | growth at 10 µM [%]
23 | CCc1cccc(C)c1NC(=O)c1sc2nc3c(cc2c1N)C(=O)CCC3 | 22

What follows are compounds tested on DU-145 (assay: Growth inhibition of human DU-145 cells assessed as cell growth at 10 uM incubated for 48 hrs by sulforhodamine B assay relative to control). Conditions: read-out: Activity.
Type: functional
Procedure, shortened: as §3

Row | Structure (SMILES) | growth at 10 µM [%]
24 | CCc1cccc(C)c1NC(=O)c1sc2nc3c(cc2c1N)C(=O)CCC3 | 14.2

What follows are compounds tested on SF-268 (assay: Growth inhibition of human SF-268 cells assessed as cell growth at 10 uM incubated for 48 hrs by sulforhodamine B assay relative to control). Conditions: read-out: Activity.
Type: functional
Procedure, shortened: as §1

Row | Structure (SMILES) | growth at 10 µM [%]
25 | CCc1cccc(C)c1NC(=O)c1sc2nc3c(cc2c1N)C(=O)CCC3 | 38

These compounds were tested on OVCAR-8 (assay: Growth inhibition of human OVCAR-8 cells assessed as cell growth at 10 uM incubated for 48 hrs by sulforhodamine B assay relative to control). Conditions: read-out: Activity.
Type: functional
Procedure, shortened: as §1

Row | Structure (SMILES) | growth at 10 µM [%]
26 | CCc1cccc(C)c1NC(=O)c1sc2nc3c(cc2c1N)C(=O)CCC3 | 20

What follows are compounds tested on CAKI-1 (assay: Growth inhibition of human CAKI-1 cells assessed as cell growth at 100 uM incubated for 48 hrs by sulforhodamine B assay relative to control). Conditions: read-out: Activity.
Type: functional
Procedure, shortened: as §3

Row | Structure (SMILES) | growth at 100 µM [%]
27 | CCc1cccc(C)c1NC(=O)c1sc2nc3c(cc2c1N)C(=O)CCC3 | 12

Each compound was assayed on LOX IMVI (assay: Growth inhibition of human LOX IMVI cells assessed as cell growth at 0.1 uM incubated for 48 hrs by sulforhodamine B assay relative to control). Conditions: read-out: Activity.
Type: functional

Row | Structure (SMILES) | growth at 0.1 µM [%]
28 | CCc1cccc(C)c1NC(=O)c1sc2nc3c(cc2c1N)C(=O)CCC3 | 93
